Reference: ChEMBL document CHEMBL4346669, “Novel nannocystin A analogues as anticancer therapeutics: Synthesis, biological evaluations and structure-activity relationship studies” (Eur J Med Chem, 2019)
pIC50: −log10 of the molar value. Calls of active or inactive are those of the source.

Columns and labels:
A549 [1] = assay: Antiproliferative activity against human A549 cells assessed as reduction in cell viability measured after 72 hrs by MTT assay; assay type: functional, cell-based; settings: for pIC50: Homo sapiens, A549, 72 h, read-out: IC50
In short: (§1)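 Cells seeded 5×10^3/well, cultured overnight, then exposed to 10, 1, 0.1, 0.01, 0.001 and 0.0001 µM (from 10 mM DMSO stocks diluted in medium; vehicle 1% DMSO PBS) for 72 h at 37 °C. Medium replaced with 0.5 mg/mL MTT for 4 h, formazan dissolved in DMSO, A570 read. IC50 as mean ± SD of three independent experiments.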

HCT-116 = assay: Antiproliferative activity against human HCT116 cells assessed as reduction in cell viability measured after 72 hrs by MTT assay; assay type: functional, cell-based; settings: for pIC50: Homo sapiens, HCT-116, 72 h, read-out: IC50; in short: as §1
A549 [2] = assay: Inhibition of elongation factor 1-alpha1 expression in human A549 cells at 100 nM after 24 hrs by Western blot analysis; assay type: functional
MCF7 = assay: Antiproliferative activity against human MCF7 cells assessed as reduction in cell viability measured after 72 hrs by MTT assay; assay type: functional, cell-based; settings: MCF7, 72 h
In short: (§2)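 Cells seeded at 5×10^3 per well and cultured overnight, then exposed for 72 h at 37 °C to six concentrations from 10 µM down to 0.0001 µM (from 10 mM DMSO stock diluted in medium; vehicle 1% DMSO in PBS). MTT at 0.5 mg/mL was added for 4 h, formazan dissolved in DMSO, and A570 read. IC50 given as mean ± SD of three independent experiments.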

A-375 = assay: Antiproliferative activity against human A375 cells assessed as reduction in cell viability measured after 72 hrs by MTT assay; assay type: functional, cell-based; settings: A-375, 72 h; in short: as §2
SH-SY5Y = assay: Antiproliferative activity against human SH-SY5Y cells assessed as reduction in cell viability measured after 72 hrs by MTT assay; assay type: functional, cell-based; in short: as §2
MDA-MB-231 = assay: Antiproliferative activity against human MDA-MB-231 cells assessed as reduction in cell viability measured after 72 hrs by MTT assay; assay type: functional, cell-based; settings: MDA-MB-231, 72 h; in short: as §2
A549 [3] = assay: Inhibition of colony formation in human A549 cells at 10 nM incubated for 3 days followed by further incubation in drug-free medium and measured after 15 days by crystal violet staining-based inverted microscopic analysis; assay type: functional, cell-based
In short: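 A549 cells were plated at 500 per well in 2 mL medium for 24 h, then treated for 3 days, with drug-free medium replaced every 3 days afterwards. At day 15 after plating, colonies were fixed in 95% ethanol for 15 min, stained with 0.1% crystal violet, and counted; a colony was defined as more than 100 cells. Mean ± SD of three independent experiments.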

A549 [4] = assay: Cell cycle arrest in human A549 cells assessed as accumulation at G1 phase at 30 nM after 24 hrs by propidium iodide/RNase A staining-based flow cytometric analysis (reference value: 57.41%); assay type: functional
A549 [5] = assay: Cell cycle arrest in human A549 cells assessed as accumulation at S phase at 30 nM after 24 hrs by propidium iodide/RNase A staining-based flow cytometric analysis (reference value: 12.57%); assay type: functional
A549 [6] = assay: Cell cycle arrest in human A549 cells assessed as accumulation at G2 phase at 30 nM after 24 hrs by propidium iodide/RNase A staining-based flow cytometric analysis (reference value: 30.02%); assay type: functional
A549 [7] = assay: Induction of apoptosis in human A549 cells assessed as viable cells at 30 nM after 12 hrs by Annexin-V FITC/propidium iodide staining based flow cytometric analysis (reference value: 97.18%); assay type: functional; settings: A549, 12 h, read-out: Activity
A549 [8] = assay: Induction of apoptosis in human A549 cells assessed as early apoptotic cells at 30 nM after 12 hrs by Annexin-V FITC/propidium iodide staining based flow cytometric analysis (reference value: 0.32%); assay type: functional
A549 [9] = assay: Induction of apoptosis in human A549 cells assessed as late apoptotic cells at 30 nM after 12 hrs by Annexin-V FITC/propidium iodide staining based flow cytometric analysis (reference value: 1.22%); assay type: functional
A549 [10] = assay: Induction of apoptosis in human A549 cells assessed as necrotic cells at 30 nM after 12 hrs by Annexin-V FITC/propidium iodide staining based flow cytometric analysis (reference value: 1.28%); assay type: functional
PC-3 = assay: Antiproliferative activity against human PC3 cells incubated for 72 hrs by 14C-thymidine incorporation assay; assay type: functional, cell-based; settings: PC-3, 72 h
HL-60 = assay: Antiproliferative activity against human HL60 cells incubated for 96 hrs by cell-titer-Glo luminescent assay; assay type: functional, cell-based; settings: HL-60, 96 h

pIC50 (A549 [1]) | pIC50 (HCT-116) | SMILES | further results
8.00 | 7.78 | CC[C@H](C)[C@H]1C(=O)N[C@H](Cc2cc(Cl)c(O)c(Cl)c2)C(=O)N[C@@H](C(C)(C)O)C(=O)O[C@H](c2ccccc2)[C@H](C)/C=C/C=C(\C)[C@H](OC)C/C=C(\C)C(=O)N1C | 
7.67 | 7.38 | CO[C@@H]1C/C=C(\C)C(=O)N(C)[C@@H](C(C)C)C(=O)N[C@H](Cc2cc(Cl)c(O)c(Cl)c2)C(=O)N[C@@H](C(C)C)C(=O)O[C@H](c2ccccc2)[C@H](C)/C=C/C=C/1C | 
< 7.00 | < 7.00 | CO[C@@H]1C/C=C(\C)C(=O)N(C)[C@@H](C(C)C)C(=O)N[C@H](Cc2ccccc2)C(=O)N[C@@H](C(C)C)C(=O)O[C@H](c2ccccc2)[C@H](C)/C=C/C=C/1C | 
7.88 | 7.22 | CC/C1=C\C=C\[C@@H](C)[C@@H](c2ccccc2)OC(=O)[C@H](C(C)C)NC(=O)[C@@H](Cc2cc(Cl)c(O)c(Cl)c2)NC(=O)[C@H](C(C)C)N(C)C(=O)/C(C)=C/C[C@H]1OC | 
7.04 | 7.11 | CC[C@H](C)[C@H]1C(=O)N[C@H](Cc2cc(Cl)c(O)c(Cl)c2)C(=O)N[C@@H](C(C)(C)O)C(=O)O[C@H](c2ccccc2)C/C=C/C=C(\C)[C@H](OC)C[C@@H]2O[C@@]2(C)C(=O)N1C | 
6.25 | < 6.00 | CC[C@H](C)[C@@H]1NC(=O)[C@]2(C)O[C@H]2C[C@@H](OC)/C(C)=C/C=C/[C@@H](C)[C@@H](c2ccccc2)OC(=O)[C@H](C(C)(C)O)NC(=O)[C@@H](Cc2cc(Cl)c(O)c(Cl)c2)NC1=O | 
8.49 | 7.98 | CC[C@H](C)[C@H]1C(=O)N[C@H](Cc2cc(Cl)c(O)c(Cl)c2)C(=O)N[C@@H](C(C)C)C(=O)O[C@H](c2ccccc2)[C@H](C)/C=C/C=C(\C)[C@H](OC)C[C@@H]2O[C@@]2(C)C(=O)N1C | 
8.43 | 7.60 | CC[C@H](C)[C@H]1C(=O)N[C@H](Cc2ccc(O)c(OC)c2)C(=O)N[C@@H](C(C)(C)O)C(=O)O[C@H](c2ccccc2)[C@H](C)/C=C/C=C(\C)[C@H](OC)C[C@@H]2O[C@@]2(C)C(=O)N1C | 
6.34 | 6.44 | COc1cccc2c1C(=O)c1c(O)c3c(c(O)c1C2=O)C[C@@](O)(C(=O)CO)C[C@@H]3O[C@H]1C[C@H](N)[C@H](O)[C@H](C)O1 [DOXORUBICIN] | 
< 7.00 | < 7.00 | CO[C@@H]1C/C=C(\C)C(=O)N(C)[C@@H](C(C)C)C(=O)N[C@H](Cc2cc(Cl)c(O)c(Cl)c2)C(=O)N[C@@H](CC(C)C)C(=O)O[C@H](c2ccccc2)[C@H](C)/C=C/C=C/1C | 
7.44 | 7.22 | CO[C@@H]1C/C=C(\C)C(=O)N(C)[C@@H](C(C)C)C(=O)N[C@H](Cc2ccc(O)cc2)C(=O)N[C@@H](C(C)C)C(=O)O[C@H](c2ccccc2)[C@H](C)/C=C/C=C/1C | 
< 7.00 | < 7.00 | CO[C@@H]1C/C=C(\C)C(=O)N(C)[C@@H](C(C)C)C(=O)N[C@H](Cc2ccccc2)C(=O)N[C@@H](C(C)C)C(=O)O[C@H](c2ccccc2)C/C=C/C=C/1C | 
7.39 | 6.91 | CC[C@H](C)[C@H]1C(=O)N[C@H](Cc2cc(Cl)c(O)c(Cl)c2)C(=O)N[C@@H](C(C)(C)O)C(=O)O[C@H](c2ccccc2)[C@H](C)/C=C/C=C(\C)[C@H](OC)C/C=C/C(=O)N1C | 
7.84 | 7.68 | CC[C@H](C)[C@H]1C(=O)N[C@H](Cc2ccccc2)C(=O)N[C@@H](C(C)(C)O)C(=O)O[C@H](c2ccccc2)[C@H](C)/C=C/C=C(\C)[C@H](OC)C[C@@H]2O[C@@]2(C)C(=O)N1C | 
 |  | CO[C@@H]1C[C@@H]2O[C@@]2(C)C(=O)N[C@@H](C(C)C)C(=O)N[C@H](Cc2cc(Cl)c(O)c(Cl)c2)C(=O)N[C@@H](C(C)(C)O)C(=O)O[C@H](c2ccccc2)[C@H](C)/C=C/C=C/1C | IC50 (A549 [1]; a549): Not Active; IC50 (HCT-116; hct-116): Not Active; inhibition (A549 [2]): inactive

SMILES | pIC50 (A549 [1]) | pIC50 (HCT-116) | further results
CO[C@@H]1C[C@@H]2O[C@@]2(C)C(=O)N(C)[C@@H](C(C)C)C(=O)N[C@H](Cc2cc(Cl)c(O)c(Cl)c2)C(=O)N[C@@H](C(C)(C)O)C(=O)O[C@H](c2ccccc2)[C@H](C)/C=C/C=C/1C | 8.46 | 8.17 | inhibition at 0.1 µM (A549 [2]; A549, 24 h): 100%
CC[C@H](C)[C@H]1C(=O)N[C@H](Cc2cc(Cl)c(O)c(Cl)c2)C(=O)N[C@@H](C(C)(C)O)C(=O)O[C@H](c2ccccc2)[C@H](C)/C=C/C=C(\C)[C@H](OC)C[C@@H]2O[C@@]2(C)C(=O)N1C | 7.88 | 7.77 | pIC50 (MCF7): 8.06; pIC50 (A-375): 8.62; pIC50 (SH-SY5Y): 8.68; pIC50 (MDA-MB-231): 8.12; inhibition (A549 [3]): Active; Activity (A549 [4]): 43.21%; Activity (A549 [5]): 7.38%; Activity (A549 [6]): 49.41%; viability at 0.03 µM (A549 [7]): 61.6%; Activity (A549 [8]): 4.11%; Activity (A549 [9]): 22.88%; Activity (A549 [10]): 11.44%; pIC50 (PC-3): 9.00; pIC50 (HL-60): 7.92
